In ChEMBL document CHEMBL1681681, “Synthesis and anti-migrative evaluation of moverastin derivatives” (Bioorg Med Chem Lett, 2011) one finds IC50 data, which are given here for 13 compounds.

Test [1] deals with Protein farnesyltransferase (Homo sapiens, UniProt P49354+P49356). Nature of the test: Inhibition of protein farnesyltransferase from human EC17 cells using [3H]FPP and […]-H-Ras. Format: cell-based. In short, it runs like this: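 FTase is partially purified from EC17 cells. It is incubated with [3H]-farnesylpyrophosphate plus recombinant GST-H-Ras as substrates, with or without test compound. Compounds are tested up to 100 µM.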

The nature of test [2]: Cytotoxicity against human EC17 cells assessed as cell viability by trypan blue dye. Format: cell-based. The method, boiled down:
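EC17 cells are tested for viability by trypan blue dye exclusion. The 50% inhibitory concentration for viability is estimated from this assay.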

The nature of test [3]: Antimigratory activity against human EC17 cells assessed as inhibition of migration after 24 hrs by chemotaxis cell chamber assay. Format: functional, cell-based. Particulars: EC17, 24 h. The method, boiled down:
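Chemotaxis chamber: EC17 cells in upper chamber with graded compound concentrations; lower chamber holds EC17-conditioned medium (from 24 h cultures in RPMI1640 + 1% FBS) as chemoattractant. After 24 h, cells migrated through the filter to its lower side are counted. Counts are mean SD of five fields. IC50 is derived from these counts.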

`C=C(CC[C@@]1(C)[C@H](C)CCC(=O)[C@@H]1C)C(O)Cc1c(O)cc(C)cc1O` (some centres undefined): the results for the concentration for half-maximal inhibition (IC50) in test [1], in test [2] and in test [3] were over 100 µM, over 28 µM and 21.4 µM, respectively.
Take `C=C(C)C(O)Cc1c(O)cc(C)c(C=O)c1O` (centres undefined): the IC50 in test [1] is over 100 µM; in test [2] it was over 130 µM; in test [3], 30 µM.
On the same counts, the results for `C=C(CC[C@H]1[C@@H](C)CCCC1(C)C)C(=O)Cc1c(O)cc(C)c(C=O)c1O` (relative stereo) are over 100 µM, 18 µM and 4.41 µM.
On the same counts, the results for `C=C(CC/C=C(\C)CCC=C(C)C)C(O)Cc1c(O)cc(C)c(C=O)c1O` (centres undefined) are over 100 µM, over 80 µM and 7.53 µM.
On the same counts, the results for `C=C(CCC1CCCCC1)C(O)Cc1c(O)cc(C)c(C=O)c1O` (centres undefined) are over 100 µM, 87 µM and 8.43 µM.
Turning to `Cc1cc(O)c2c(c1C=O)OCC(CC[C@H]1[C@@H](C)CCCC1(C)C)=CC2` (relative stereo), the IC50 is over 100 µM in test [1], 18 µM in test [2] and 2 µM in test [3].
For the compound `C=C(CC[C@@]1(C)[C@H](C)CCC(=O)[C@@H]1C)[C@H](O)Cc1c(O)cc(C)c(C=O)c1O` [MOVERASTIN A], the IC50 in test [1] is over 100 µM; in test [2], over 77 µM; in test [3] it was 7.22 µM.
`C=C(CCc1c(C)cccc1C)C(O)Cc1c(O)cc(C)c(C=O)c1O` (centres undefined): the half-maximal inhibitory concentration (IC50) in test [1] was over 100 µM; in test [2], 45 µM; in test [3], 10.6 µM.
On the same counts, the results for `C=C(CC[C@H]1[C@@H](C)CCCC1(C)C)C(O)Cc1c(O)cc(C)cc1O` (relative stereo) are over 100 µM, 17 µM and 2.17 µM.
In the case of `C=C(CC[C@H]1[C@@H](C)CCCC1(C)C)C(O)Cc1c(O)cc(C)c(C=O)c1O` (relative stereo), the IC50 in test [1] was 14.7 µM; in test [2] it was 46 µM; in test [3] it was 1.98 µM.
`Cc1cc(O)c(CC(O)C(C)CC[C@H]2[C@@H](C)CCCC2(C)C)c(O)c1C=O` (relative stereo): the results for the IC50 in test [1], in test [2] and in test [3] were over 100 µM, 16 µM and 2.12 µM, respectively.
Take `C=C(CCC12CC3CC(CC(C3)C1)C2)C(O)Cc1c(O)cc(C)c(C=O)c1O` (centres undefined): the half-maximal inhibitory concentration (IC50) in test [1] was over 100 µM; in test [2] it was 55 µM; in test [3] it was 6.52 µM.
On the same counts, the results for `C=C(CC[C@H]1[C@@H](C)CCCC1(C)C)C(O)Cc1c(OC)cc(C)c(C=O)c1O` (relative stereo) are over 100 µM, 18 µM and 4.57 µM.

Usually IC50 stands for the point on the concentration scale where inhibition reaches its midpoint.
